Source: ChEMBL document CHEMBL1687796, “Synthesis and spectrum of the neoglycoside ACHN-490” (2010)

Columns and labels:
[1] = test system: Escherichia coli; assay: Antibacterial activity against aminoglycoside-resistant Escherichia coli expressing APH(3')-1b by broth microdilution method
[2] = test system: Escherichia coli; assay: Antibacterial activity against aminoglycoside-resistant Escherichia coli expressing AAC(6')-1 by broth microdilution method; assay type: functional
How it was run: (§1)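 Clinical aminoglycoside-resistant isolates were each carrying a single aminoglycoside-modifying enzyme. […] MICs were determined by CLSI broth microdilution.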

[3] = test system: Klebsiella pneumoniae; assay: Antibacterial activity against aminoglycoside-resistant Klebsiella pneumoniae expressing AAC(3)-4 by broth microdilution method; assay type: functional
How it was run: as §1

[4] = test system: Acinetobacter sp.; assay: Antibacterial activity against Acinetobacter spp. by broth microdilution method; assay type: functional
How it was run: (§2)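 MICs were determined by CLSI broth microdilution against clinical isolate panels that included aminoglycoside-resistant isolates. […] MIC90 was derived per group and not calculated when n was <10. Imipenem, ceftobiprole, ciprofloxacin and tigecycline MICs were also determined for the resistant isolates.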

[5] = test system: Escherichia coli; assay: Antibacterial activity against aminoglycoside-resistant Escherichia coli expressing ANT(2'')-I by broth microdilution method
[6] = test system: Staphylococcus aureus; assay: microbe, parasite or virus in culture
[7] = test system: Klebsiella oxytoca; assay: Antibacterial activity against aminoglycoside-resistant Klebsiella oxytoca expressing AAC(3)-2 by broth microdilution method; assay type: functional
How it was run: as §1

[8] = test system: Acinetobacter; assay: Antibacterial activity against aminoglycoside-resistant Acinetobacter spp. expressing APH(3')-6 by broth microdilution method; assay type: functional
How it was run: as §1

[9] = test system: Acinetobacter baumannii; assay: Antibacterial activity against aminoglycoside-resistant Acinetobacter baumannii expressing APH(3')-6 by broth microdilution method; assay type: functional
How it was run: as §1

[10] = test system: Acinetobacter baumannii; assay: Antibacterial activity against aminoglycoside-resistant Acinetobacter baumannii expressing […] by broth microdilution method; assay type: functional
How it was run: as §1

[11] = test system: Staphylococcus epidermidis; assay: Antibacterial activity against aminoglycoside-resistant Staphylococcus epidermidis expressing ANT(4',4'')-2 by broth microdilution method; assay type: functional
How it was run: as §1

[12] = test system: Escherichia coli; assay: Antibacterial activity against aminoglycoside-resistant Escherichia coli expressing armA methylase by broth microdilution method; assay type: functional
How it was run: (§3)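 MICs were measured by broth microdilution following CLSI guidance. The strains formed a 25-strain screening panel with diverse aminoglycoside resistance mechanisms. The panel included Gram-negative and S. aureus strains carrying key aminoglycoside-modifying enzymes, strains with altered permeability or efflux, and an armA ribosomal methyltransferase strain.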

[13] = test system: Klebsiella aerogenes; assay: Antibacterial activity against aminoglycoside-resistant Enterobacter aerogenes expressing AAC(6')-1 by broth microdilution method; assay type: functional
How it was run: as §1

[14] = test system: Pseudomonas aeruginosa; assay: Antibacterial activity against wild type Pseudomonas aeruginosa expressing efflux pump by broth microdilution method; assay type: functional
How it was run: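 MIC was determined by CLSI broth microdilution, read in μg/ml. The strain came from a 25-strain screening panel with diverse aminoglycoside resistance mechanisms. The panel included strains with changes in permeability or efflux, key aminoglycoside-modifying enzymes and an armA methyltransferase strain.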

[15] = test system: Klebsiella pneumoniae; assay: Antibacterial activity against aminoglycoside-resistant Klebsiella pneumoniae expressing AAC(3)-1 by broth microdilution method; assay type: functional
How it was run: as §1

[16] = test system: Escherichia coli; assay: Antibacterial activity against aminoglycoside-resistant Escherichia coli expressing ANT(6')-1 by broth microdilution method; assay type: functional
How it was run: as §1

[17] = test system: Enterobacter cloacae; assay: Antibacterial activity against aminoglycoside-resistant Enterobacter cloacae expressing ANT(2'')-I by broth microdilution method
[18] = test system: Klebsiella pneumoniae; assay: Antibacterial activity against Klebsiella pneumoniae ATCC 10031 by broth microdilution method; assay type: functional
How it was run: as §3

[19] = test system: Pseudomonas aeruginosa; assay: Antibacterial activity against efflux pump deficient Pseudomonas aeruginosa by broth microdilution method; assay type: functional
[20] = test system: Pluralibacter gergoviae; assay: Antibacterial activity against aminoglycoside-resistant Enterobacter gergoviae expressing ANT(2'')-I by broth microdilution method
[21] = test system: Acinetobacter baumannii; assay: Antibacterial activity against Acinetobacter baumannii ATCC 19606 by broth microdilution method; assay type: functional; conditions: ATCC 19606 = CIP 70.34 = JCM 6841
How it was run: as §3

[22] = test system: Pseudomonas aeruginosa; assay: Antibacterial activity against Pseudomonas aeruginosa expressing ANT(4')-2 by broth microdilution method; assay type: functional
How it was run: as §3

[23] = test system: Staphylococcus sp.; assay: Antibacterial activity against Staphylococcus spp. by broth microdilution method; assay type: functional
How it was run: as §2

[24] = test system: Pseudomonas aeruginosa; assay: Antibacterial activity against aminoglycoside-resistant Pseudomonas aeruginosa expressing ANT(2'')-1 by broth microdilution method; assay type: functional
How it was run: as §1

[25] = test system: Serratia liquefaciens; assay: Antibacterial activity against aminoglycoside-resistant Serratia liquefaciens expressing AAC(3)-2 by broth microdilution method; assay type: functional
How it was run: as §1

[26] = test system: Escherichia coli; assay: Antibacterial activity against aminoglycoside-resistant Escherichia coli expressing AAC(3)-2 by broth microdilution method; assay type: functional
How it was run: as §1

[27] = test system: Pseudomonas aeruginosa; assay: Antibacterial activity against Pseudomonas aeruginosa ATCC 27853 by broth microdilution method; assay type: functional
[28] = test system: Escherichia coli; assay: Antibacterial activity against aminoglycoside-resistant Escherichia coli expressing ANT(2'')-1 by broth microdilution method; assay type: functional
How it was run: as §1

[29] = Antibacterial activity against indole positive Proteae by broth microdilution method; assay type: functional
How it was run: as §2

[30] = test system: Pseudomonas aeruginosa; assay: Antibacterial activity against Pseudomonas aeruginosa expressing AAC(6')-2 by broth microdilution method; assay type: functional
[31] = test system: Citrobacter; assay: Antibacterial activity against Citrobacter spp. by broth microdilution method; assay type: functional
How it was run: as §2

[32] = test system: Staphylococcus aureus; assay: Antibacterial activity against aminoglycoside-resistant Staphylococcus aureus expressing APH(2'') + AAC(6') by broth microdilution method; assay type: functional
How it was run: as §3

[33] = test system: Acinetobacter calcoaceticus; assay: Antibacterial activity against aminoglycoside-resistant Acinetobacter calcoaceticus expressing AAC(6')-1 by broth microdilution method; assay type: functional
How it was run: as §1

[34] = test system: Providencia stuartii; assay: Antibacterial activity against aminoglycoside-resistant Providencia stuartii expressing AAC(2')-1 by broth microdilution method
[35] = test system: Serratia sp.; assay: Antibacterial activity against Serratia spp. by broth microdilution method; assay type: functional; conditions: Serratia sp. (in: enterobacteria)
How it was run: as §2

[36] = test system: Escherichia coli; assay: Antibacterial activity against aminoglycoside-resistant Escherichia coli expressing AAC(3)-IVa by broth microdilution method
[37] = test system: Enterobacter sp.; assay: Antibacterial activity against Enterobacter spp. by broth microdilution method; assay type: functional
How it was run: as §2

[38] = test system: Staphylococcus aureus; assay: microbe, parasite or virus in culture; remark: listed apart in the source
[39] = test system: Escherichia coli; assay: Antibacterial activity against Escherichia coli ATCC 25922 by broth microdilution method; assay type: functional
How it was run: as §3

[40] = test system: Staphylococcus epidermidis; assay: Antibacterial activity against aminoglycoside-resistant Staphylococcus epidermidis expressing APH(2'') + AAC(6')-1 by broth microdilution method; assay type: functional
How it was run: as §1

[41] = test system: Klebsiella pneumoniae; assay: Antibacterial activity against aminoglycoside-resistant Klebsiella pneumoniae expressing ANT(2'')-I by broth microdilution method
[42] = test system: Staphylococcus aureus; assay: Antibacterial activity against aminoglycoside-resistant Staphylococcus aureus expressing ANT(4',4'')-2 by broth microdilution method; assay type: functional
How it was run: as §1

[43] = test system: Acinetobacter baumannii; assay: Antibacterial activity against aminoglycoside-resistant Acinetobacter baumannii expressing ANT(2'')-1 by broth microdilution method; assay type: functional
How it was run: as §1

[44] = test system: Klebsiella sp.; assay: Antibacterial activity against Klebsiella spp. by broth microdilution method; assay type: functional
How it was run: as §2

[45] = test system: Staphylococcus epidermidis; assay: Antibacterial activity against aminoglycoside-resistant Staphylococcus epidermidis expressing APH(3')-3 by broth microdilution method; assay type: functional
[46] = test system: Escherichia coli; assay: Antibacterial activity against Escherichia coli by broth microdilution method; assay type: functional
How it was run: as §2

NCC[C@H](O)C(=O)N[C@@H]1C[C@H](N)[C@@H](O[C@H]2O[C@H](CN)[C@@H](O)[C@H](O)[C@H]2O)[C@H](O)[C@H]1O[C@H]1O[C@H](CO)[C@@H](O)[C@H](N)[C@H]1O [AMIKACIN]
2 µg/mL: MIC [3] | MIC [5] | MIC [17] | MIC [20] | MIC [27] | MIC [38] | MIC [39] | MIC [41]
18 µg/mL: MIC [40]
30 µg/mL: MIC [2] | MIC [13]
8 µg/mL: MIC [24] | MIC50 [29] | MIC [34] | MIC50 [35] | MIC50 [37]
64 µg/mL: MIC [32] | MIC90 [37]
32 µg/mL: MIC [16] | MIC [22] | MIC50 [31] | MIC [33] | MIC50 [44] | MIC90 [46]
0.5 µg/mL: MIC [1] | MIC [18] | MIC [19]
13 µg/mL: MIC [11] | MIC [42]
> 64 µg/mL: MIC50 [4] | MIC90 [4] | MIC [6] | MIC [8] | MIC [9] | MIC [12] | MIC90 [23] | MIC90 [44]
4 µg/mL: MIC [7] | MIC [10] | MIC [14] | MIC [15] | MIC [25] | MIC [26] | MIC [28] | MIC [30] | MIC [36] | MIC [45]
16 µg/mL: MIC [21] | MIC50 [23] | MIC [43] | MIC50 [46]

CN[C@@H]1[C@@H](O)[C@@H](O[C@@H]2[C@@H](O)[C@H](O[C@H]3OC(CNCCO)=CC[C@H]3N)[C@@H](N)C[C@H]2NC(=O)[C@@H](O)CCN)OC[C@]1(C)O [PLAZOMICIN]
0.125 µg/mL: MIC [19]
0.25 µg/mL: MIC [1] | MIC [16] | MIC [18]
2 µg/mL: MIC90 [23] | MIC [27] | MIC [30] | MIC [33] | MIC [43] | MIC90 [46]
32 µg/mL: MIC90 [4]
4 µg/mL: MIC [10] | MIC [14] | MIC [22] | MIC [32]
1 µg/mL: MIC [2] | MIC [3] | MIC [5] | MIC [6] | MIC [7] | MIC [8] | MIC [11] | MIC [13] | MIC [15] | MIC [17] | MIC [20] | MIC50 [23] | MIC [25] | MIC [26] | MIC [28] | MIC50 [35] | MIC [36] | MIC90 [37] | MIC [39] | MIC [40] | MIC [41] | MIC [42] | MIC90 [44] | MIC [45] | MIC50 [46]
8 µg/mL: MIC [21] | MIC50 [29]
0.5 µg/mL: MIC50 [31] | MIC50 [37] | MIC [38] | MIC50 [44]
3 µg/mL: MIC [9] | MIC [24]
> 64 µg/mL: MIC [12] | MIC [34]
16 µg/mL: MIC50 [4]
